# Experimental data taken from ChEMBL document CHEMBL1139306, “Design and synthesis of pyrazole derivatives as potent and selective inhibitors of tissue-nonspecific alkaline phosphatase (TNAP)” (Bioorg Med Chem Lett, 2009).
# Target: Alkaline phosphatase, placental type (Homo sapiens, UniProt P05187)
# Assay: Inhibition of PLAP
# Chain of Alkaline phosphatase, placental type (P05187 whole entry): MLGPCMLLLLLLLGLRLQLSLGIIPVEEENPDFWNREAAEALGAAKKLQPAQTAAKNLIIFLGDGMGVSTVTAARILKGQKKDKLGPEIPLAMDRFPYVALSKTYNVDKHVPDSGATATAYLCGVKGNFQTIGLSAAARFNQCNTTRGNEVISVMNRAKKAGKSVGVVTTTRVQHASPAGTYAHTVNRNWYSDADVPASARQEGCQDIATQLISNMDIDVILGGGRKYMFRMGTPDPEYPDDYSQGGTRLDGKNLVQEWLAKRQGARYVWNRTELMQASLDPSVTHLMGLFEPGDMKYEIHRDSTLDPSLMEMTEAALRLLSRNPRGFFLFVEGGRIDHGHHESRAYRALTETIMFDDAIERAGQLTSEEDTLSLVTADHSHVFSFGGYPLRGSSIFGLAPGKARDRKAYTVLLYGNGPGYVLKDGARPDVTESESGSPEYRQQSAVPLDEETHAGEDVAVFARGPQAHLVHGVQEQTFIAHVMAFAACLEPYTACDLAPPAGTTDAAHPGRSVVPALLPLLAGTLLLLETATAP
row,IC50 [nM],SMILES
1,> 10000,O=C(NCCO)c1cc(-c2ccc(Cl)c(Cl)c2Cl)n[nH]1

# Tested on: not listed separately
# Assay: Selectivity of TNSALP over GAPDH
row,fold change (FC),SMILES
1,2000,O=C(NCCO)c1cc(-c2ccc(Cl)c(Cl)c2Cl)n[nH]1

# Tested on: not listed separately
# Assay: Selectivity of TNSALP over PLAP
row,fold change (FC),SMILES
1,2000,O=C(NCCO)c1cc(-c2ccc(Cl)c(Cl)c2Cl)n[nH]1

# Target: T1, Alkaline phosphatase, tissue-nonspecific isozyme (Homo sapiens, UniProt P05186)
# T1 sequence (P05186 whole entry): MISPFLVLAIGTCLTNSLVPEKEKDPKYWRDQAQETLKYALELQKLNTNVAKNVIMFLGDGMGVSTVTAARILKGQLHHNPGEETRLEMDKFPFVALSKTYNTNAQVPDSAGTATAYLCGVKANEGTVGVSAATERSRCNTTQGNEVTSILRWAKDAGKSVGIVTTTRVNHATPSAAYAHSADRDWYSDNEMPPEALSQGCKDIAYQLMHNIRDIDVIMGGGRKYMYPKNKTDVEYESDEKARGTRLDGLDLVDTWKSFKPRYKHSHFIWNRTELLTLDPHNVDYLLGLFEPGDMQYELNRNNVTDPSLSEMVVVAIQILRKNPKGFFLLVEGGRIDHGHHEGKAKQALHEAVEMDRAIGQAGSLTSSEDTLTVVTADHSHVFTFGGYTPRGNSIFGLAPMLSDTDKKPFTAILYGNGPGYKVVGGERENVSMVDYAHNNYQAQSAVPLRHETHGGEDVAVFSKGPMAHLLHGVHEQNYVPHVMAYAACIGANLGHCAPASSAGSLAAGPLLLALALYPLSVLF
# Assay: Inhibition of TNSALP
# In short: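 TNAP activity read on an EnVision plate reader in 100 mM diethanolamine-HCl, pH 9.8, with 1 mM MgCl₂, 20 μM ZnCl₂ and 50 μM CDP-star as substrate.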
row,IC50 [nM],SMILES
1,47,O=C(c1cc(-c2ccc(Cl)cc2Cl)n[nH]1)N(CCO)CCO
2,35,O=C(NCCO)c1cc(-c2ccc(F)cc2F)n[nH]1
3,119,CN(C)C(=O)c1cc(-c2ccc(Cl)cc2Cl)n[nH]1
4,51,CC(C)NC(=O)c1cc(-c2ccc(Cl)cc2Cl)n[nH]1
5,127,O=C(c1cc(-c2cc(F)c(Cl)cc2Cl)n[nH]1)N(CCO)CCO
6,459,CC(C)CCNC(=O)c1cc(-c2ccc(Cl)cc2Cl)n[nH]1
7,44,O=C(NCCO)c1cc(-c2ccc(Cl)cc2Cl)n[nH]1
8,574,O=C(c1cc(-c2ccc(Cl)cc2Cl)n[nH]1)N1CCOCC1
9,35,O=C(NCCCCO)c1cc(-c2ccc(Cl)cc2Cl)n[nH]1
10,324,CN(C)C(=O)c1cc(-c2cc(F)c(Cl)cc2Cl)n[nH]1
11,31,O=C(NCCCO)c1cc(-c2ccc(Cl)cc2Cl)n[nH]1
12,82,CC(C)CNC(=O)c1cc(-c2ccc(Cl)cc2Cl)n[nH]1
13,56,O=C(NCCCO)c1cc(-c2cc(F)c(Cl)cc2Cl)n[nH]1
14,4850,CC(C)NC(=O)c1cc(-c2cc(F)c(Cl)cc2Cl)n[nH]1
15,46,COCCNC(=O)c1cc(-c2ccc(Cl)cc2Cl)n[nH]1
16,488,CCN1CCN(C(=O)c2cc(-c3ccc(Cl)cc3Cl)n[nH]2)CC1
17,44,NNC(=O)c1cc(-c2ccc(Cl)cc2Cl)n[nH]1
18,828,CN1CCN(C(=O)c2cc(-c3ccc(Cl)cc3Cl)n[nH]2)CC1
19,398,CC(C)(C)NC(=O)c1cc(-c2ccc(Cl)cc2Cl)n[nH]1
20,375,O=C(c1cc(-c2ccc(Cl)cc2Cl)n[nH]1)N1CCN(CCO)CC1
21,285,CCN(CC)C(=O)c1cc(-c2ccc(Cl)cc2Cl)n[nH]1
22,134,O=C(NCCO)c1cc(-c2cc(F)c(F)cc2F)n[nH]1
23,1450,O=C(c1cc(-c2ccc(Cl)cc2Cl)n[nH]1)N1CCCCCC1
24,100,O=C(NCCO)c1cc(-c2cc(F)c(Cl)cc2Cl)n[nH]1

# Target: Glyceraldehyde-3-phosphate dehydrogenase (Homo sapiens, UniProt P04406)
# Sequence (P04406 whole entry): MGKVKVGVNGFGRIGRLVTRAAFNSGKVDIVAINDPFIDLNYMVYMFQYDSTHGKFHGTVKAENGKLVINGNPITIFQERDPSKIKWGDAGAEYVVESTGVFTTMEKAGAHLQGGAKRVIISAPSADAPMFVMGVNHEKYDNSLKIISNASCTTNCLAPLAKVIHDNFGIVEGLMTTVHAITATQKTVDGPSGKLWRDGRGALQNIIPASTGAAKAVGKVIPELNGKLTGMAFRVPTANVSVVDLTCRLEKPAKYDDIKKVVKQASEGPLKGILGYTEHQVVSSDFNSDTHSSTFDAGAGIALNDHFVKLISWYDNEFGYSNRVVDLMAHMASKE
# Assay: Inhibition of GAPDH
row,IC50 [nM],SMILES
1,> 10000,O=C(NCCO)c1cc(-c2ccc(Cl)c(Cl)c2Cl)n[nH]1
